High-throughput results as filed in PubChem BioAssay.
In the library only some 3.7% were active in any assay of this set; here they are far more common.
HCV core dimer – blocks dimerization of HCV core protein | 0.33% of 300,000 active | inhibition, % at 5 µM | AID 1899 | TR-FRET GST/Flag-core106 dimerization, 1536-well;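 active = inhibition above the mean of all tested compounds plus 3 SD, set per screening campaign, cut at about 45% in these data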
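System: GST/Flag-tagged HCV core106 proteins. Incubation: compound-protein-antibody incubation 4 h at 22.5 °C. Technique: HTRF with 340 nm excitation, 617/671 nm emission. Medium: KF-containing HEPES buffer, pH 7.45, DTT, CHAPS, BSA. Read-out: inhibition (%) from 671 over 617 nm ratio. Also added: Eu(K)-anti-GST 90 ng/mL plus XL665-anti-Flag 1 µg/mL.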
rCAG binder – r(CAG) repeat RNA binding. TO-PRO-1 dye displacement fluorescence. 1.3% of 370,000 active. inhibition, % at 3 µM. AID 651821;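 active = inhibition above the plate cutoff, the mean of all test compounds on that plate plus 3 SD, cut at about 35% in these data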;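 also: 0% = DMSO alone and 100% = 100 µM mitoxantrone as full dye displacement; higher means more dye released from RNA so lower well fluorescence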
NS3 helicase inh – HCV NS3 helicase inhibition. NS3 helicase DNA unwinding, Cy5 molecular beacon fluorescence. inhibition, % at 10.9 µM. 0.56% of 290,000 active. AID 1800;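 active = inhibition above the mean of all tested compounds plus 3 SD, set per campaign, cut at about 35% in these data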;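 also: 0% = DMSO wells and 100% = thioflavine S control wells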
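assay system = NS3 helicase fragment of HCV | buffer or medium = MOPS pH 6.5, MgCl2, DTT, Tween20, BSA | timing = 60 min unwinding reaction at 25 °C after ATP addition | signal = Cy5 beacon fluorescence read at start and 1 h | read-out basis = % inhibition of unwinding | control set = low DMSO, high thioflavine S at 110 µM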
TAAR1 ag – agonists of human TAAR1; Q96RJ0; CHO RD-HGA16 TAAR1, Fluo-8 calcium fluorescence; vehicle wells 0%, saturating PEA agonist 100%; activation, % at 3 µM; 0.99% of 360,000 active;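 active = activation above the mean activation of all test compounds in the run plus 3 SD, cut at about 38% in these data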
Target sequence (Q96RJ0 whole entry, looked up): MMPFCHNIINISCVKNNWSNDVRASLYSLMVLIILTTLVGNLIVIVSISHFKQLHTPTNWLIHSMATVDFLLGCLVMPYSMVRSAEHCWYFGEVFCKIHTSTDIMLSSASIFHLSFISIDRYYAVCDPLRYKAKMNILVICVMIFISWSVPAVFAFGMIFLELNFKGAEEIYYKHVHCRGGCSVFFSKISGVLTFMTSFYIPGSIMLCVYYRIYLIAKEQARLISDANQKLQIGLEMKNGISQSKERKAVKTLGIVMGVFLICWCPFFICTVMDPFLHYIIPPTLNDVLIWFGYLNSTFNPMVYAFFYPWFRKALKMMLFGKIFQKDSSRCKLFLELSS
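Signal – calcium-sensitive Fluo-8 signal, excitation 470-495, emission 515-575 nm · System – RD-HGA16 (CHO) cells co-expressing Gα16 and hTAAR1 · Incubation – 17-24 h seeding, 75 min 37 °C dye, 30 min RT · Compound dosing – 3 µM single concentration · Repeats – no replicates (n 1)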
TAAR1 antag – human TAAR1 antagonism. Q96RJ0. CHO RD-HGA16 TAAR1, Fluo-8 calcium fluorescence, antagonist. inhibition, % at 3 µM. 1.5% of 360,000 active. AID 624466;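 active = inhibition above a per-plate cutoff, the mean inhibition of test compounds on that plate plus 3 SD, cut at about 49% in these data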;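 also: 0% = DMSO plus EC80 beta-PEA response and 100% = DMSO alone without agonist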
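Assay system: CHO-derived RD-HGA16 cells stably expressing human TAAR1 plus Gα16. Timing: 140 s kinetic read after compound, 140 s after agonist. Technique: kinetic Fluo-8 calcium fluorescence measurement. Measure: % inhibition of agonist calcium response.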
TAAR1 ag conf – confirmation of human TAAR1 agonists | shares compounds with TAAR1 ag | CHO RD-HGA16 TAAR1, Fluo-8 calcium fluorescence; scaled: DMSO 0%, maximal phenethylamine 100% | activation, % at 3 µM | 82% of 2,400 active;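 active = activation above a cutoff set at the run's mean compound activation plus 3 SD, cut at about 39% in these data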
Ga16 nonsel ag – nonselective agonism, TAAR1 counter-screen; shares compounds with TAAR1 ag; CHO-Ga16 parental, Fluo-8 calcium fluorescence; normalized to maximal ATP response, DMSO zero; activation, % at 3 µM; 50% of 2,400 active; AID 651787;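 active = activation above the run cutoff, the mean activation over all tested wells plus 3 SD, cut at about 12% in these data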;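 also: 0% = DMSO wells and 100% = maximal ATP response on the peak over basal ratio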
TAAR1 desensitize – counter-screen for human TAAR1 agonists: agonists that desensitize TAAR1 | shares compounds with TAAR1 ag | 46% of 2,400 active | CHO RD-HGA16 hTAAR1, Fluo-8 calcium, beta-PEA response inhibition | inhibition, % at 3 µM;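 active = inhibition above the run cutoff, the mean inhibition of all test compounds plus 3 SD, cut at about 49% in these data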;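 also: beta-PEA stimulus applied at its EC80; loss of beta-PEA calcium signal after compound pretreatment read as receptor desensitization; 0% = DMSO with beta-PEA at EC80 and 100% = DMSO alone without agonist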
Ga16 nonsel ant – nonselective Ga16 antagonist in TAAR1 agonist counter-screen | shares compounds with TAAR1 ag | CHO-Ga16 ATP-induced calcium, Fluo-8 fluorescence | inhibition, % at 3 µM | 39% of 2,400 active | AID 651952;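 active = inhibition above the plate's mean compound inhibition plus 3 SD, computed per plate, cut at about 22% in these data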;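 also: 0% = EC80 ATP with DMSO and 100% = DMSO wells without ATP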
* hit, by the source's call; i = inactive; . = no result given.

SMILES | HCV core dimer | rCAG binder | NS3 helicase inh | TAAR1 ag | TAAR1 antag | TAAR1 ag conf | Ga16 nonsel ag | TAAR1 desensitize | Ga16 nonsel ant
COc1ccc(NC(=S)NC(=O)/C=C/c2cccs2)cc1 | 10 | -4 | 8 | 0 | 10 | . | . | . | .
COc1cccc(S(=O)(=O)N(C)C[C@@H]2Oc3ncc(Br)cc3C(=O)N([C@H](C)CO)C[C@@H]2C)c1 | . | 1 | . | 0 | 13 | . | . | . | .
c1ccc(CCNCCCOc2cccc3ccccc23)cc1 | -11 | 11 | -70 | 57* | 43 | 95* | 26* | 87* | 34*
COc1cc(N2C[C@@]3(O)CC[C@@H](O)[C@@H](OC)[C@@H]3[C@@](C)(O)[C@@H]2CC=C(C)C)cc(OC)c1OC | . | -2 | . | 1 | 1 | . | . | . | .
O=C1N(c2ccccc2)CC2CC(c3ccccc3)N3CCCC123 (stereo not drawn) | . | 12 | . | . | . | . | . | . | .
CCC(C)(C)NC(=O)C(c1cccc(OC)c1)N(C(=O)c1ccn[nH]1)c1cccc(OC)c1 (stereo not drawn) | 9 | -6 | -16 | 50* | 39 | 26 | 14* | 39 | 28*
CCN(CC)CCNC(=O)c1ccc(NC(=O)c2ccc(C(=O)c3ccccc3)cc2)cc1 | -11 | -1 | . | 3 | 7 | . | . | . | .
COC(=O)CNC(=O)C1Nc2ccccc2C2C=CCC12 (stereo not drawn) | 7 | 24 | . | 4 | 1 | . | . | . | .
O=C(Nc1nc2c(Cl)ccc(Cl)c2s1)c1ccco1 | 15 | 3 | 9 | 114* | 70* | 107* | 89* | 92* | 62*
Cc1ccc(S(=O)(=O)N2CCC(C(=O)NCc3cccs3)CC2)cc1 | . | 4 | . | . | . | . | . | . | .
COc1cccc2c(=O)n(CC(=O)Nc3cccc(F)c3)ccc12 | 6 | 4 | 0 | 61* | 26 | 46* | 40* | 16 | 12
COc1ccc(/C=N/n2c(-c3cc(C)[nH]n3)n[nH]c2=S)cc1 | 1 | 1 | 8 | 0 | -22 | . | . | . | .
CC1=C(C)CS(=O)N(S(=O)(=O)c2ccc(Cl)cc2)C1 (stereo not drawn) | 4 | 2 | -21 | 77* | 36 | 77* | 54* | 26 | 15
CC(C)c1ccc(N2C(=O)/C(=C/N(C)C)SC2=S)cc1 | 15 | 27 | 20 | 59* | 49* | 58* | 56* | 51* | 65*
CC(C)C[C@H]1COc2cc(Br)ccc2S(=O)(=O)N1Cc1cn(CCC2OCCO2)nn1 | . | 1 | . | . | . | . | . | . | .
CCCCN1C(=O)/C(=C/C=C2\SCCN2C)SC1=S | . | -66 | 14 | 71* | 28 | 50* | 34* | 40 | 45*
COc1ccc2ccccc2c1/C=N/NC(=O)c1nnn(-c2nonc2N)c1CN(C)C | -8 | 2 | -10 | 2 | -3 | . | . | . | .
Cc1cccc(OCC(=O)N2CCc3ccccc3C2)c1 | -6 | 0 | -6 | 55* | 18 | 69* | 2 | 24 | 6
CN1CCN(C2=Cc3cc(Cl)ccc3Sc3cc(F)ccc32)CC1 | 0 | -4 | -52 | 67* | 39 | 89* | 46* | 70* | 45*
CCc1ccc(OCC(=O)NNC(=O)c2cc3ccccc3o2)cc1 | 7 | -2 | 3 | 75* | 71* | 15 | 5 | 6 | 11
OC[C@@H]1CC[C@@H]2O[C@H](CCc3ccc(-c4ccc(F)cc4)cc3)[C@H](n3cc(C4CC4)nn3)C[C@@H]2O1 | . | 6 | . | . | . | . | . | . | .
CCc1ccccc1NC(=O)N1CCc2ccccc2C1 | . | -5 | -1 | 80* | 55* | 96* | 4 | 82* | 2
C=CCn1c(=O)[nH]c2nc3cc(N=CN(C)C)c(C)cc3nc2c1=O | -3 | -87 | 1 | 90* | 31 | 13 | 45* | 11 | 23*
N#Cc1ccc(-c2nc3cc(Cl)ccc3c(=O)n2O)cc1 | -5 | 1 | 29 | -1 | -7 | . | . | . | .
NC(Cc1ccc(F)cc1)c1csc(Nc2ccc(S(N)(=O)=O)cc2)n1 (stereo not drawn) | . | 9 | . | 61* | 19 | 76* | 7 | 53* | 7
SMILES | HCV core dimer | rCAG binder | NS3 helicase inh | TAAR1 ag | TAAR1 antag | TAAR1 ag conf | Ga16 nonsel ag | TAAR1 desensitize | Ga16 nonsel ant
COc1cccc(Nc2nc(C(N)Cc3ccc(F)cc3)cs2)n1 (stereo not drawn) | . | 15 | . | 62* | 24 | 38* | 20* | 23 | 29*
COC(=O)[C@H](CCSC)NC(=O)NCCc1ccccc1F | 0 | 1 | -1 | 47* | -1 | 53* | 1 | 26 | 8
Cc1cc2c(cc1C)-c1c(ssc1=Nc1ccc(S(N)(=O)=O)cc1)C(C)(C)N2 | -2 | 13 | -3 | 11 | 20 | . | . | . | .
CCOC(=O)CC[C@@H]1CC[C@]2(CCCN(Cc3nccn3C)C2)O1 | . | 2 | . | . | . | . | . | . | .
CCOC(=O)[C@]12CCCC=C1N(CCCOC)C(=O)[C@@H]2CC(=O)NCc1ccc(C)o1 | . | -2 | . | . | . | . | . | . | .
CCOC(=O)[C@]12CCCCC/C=C\1N(CCc1ccc(Cl)cc1)C(=O)[C@H]2CC(=O)NCc1ccc(C)o1 | . | 6 | . | . | . | . | . | . | .
CCOc1ccc(-c2c(C(=O)N/N=C/c3ccc(Cl)cc3)nnn2-c2nonc2N)cc1 | 17 | 10 | 7 | 107* | 26 | 113* | 70* | 45 | 13
CCOc1ccc(NS(=O)(=O)c2ccc(NC(=S)NC(=O)C(C)C)cc2)cc1 | 14 | 2 | -3 | 59* | 14 | 42* | 20* | 9 | 17
CN1C(C(=O)NCCc2cccs2)CC2Cn3c(nc4ccccc43)C21 (stereo not drawn) | 8 | -3 | . | . | . | . | 0 | . | 2
COC(=O)c1cc(-c2ccc(Oc3ccccc3)cc2)c(=O)n2c1CCC2 | . | 0 | . | . | . | . | . | . | .
Fc1ccc(-c2cc(C(F)(F)C(F)F)[nH]n2)cc1 | -4 | -2 | -1 | 81* | 75* | 91* | 53* | 74* | 39*
O=C(Nc1cccc(C(=O)Nc2ccc(Cl)cn2)c1)c1ccccc1 | -5 | 0 | 11 | 87* | 86* | 3 | 7 | 26 | 17
CCCN(CCC)C(=O)CSc1nc2c(sc(=S)n2-c2ccc(OCC)cc2)c(=O)[nH]1 | 24 | 24 | 16 | 9 | -10 | . | . | . | .
CC(=O)NC1=NN(c2ccccc2)C(=O)C1 | -1 | 0 | 7 | 11 | 0 | . | . | . | .
